# PubChem BioAssay
# Calls of active or inactive are those of the source.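 The calls were made as follows, unless noted: active = GFP response above 150% of the DMSO level; inconclusive = fewer than 70 events counted for a yeast strain; inactive = the rest.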
# What was measured:
# [1] = hit retest on RPL19A-GFP reporter strain – cell-based, S. cerevisiae, flow cytometry, cherry picks, mother/daughter gates, confirmation (AID 2270;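 active = GFP response below 50% of the DMSO control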); settings: 3 h, at 10 µM, stronger effect = lower value, 100 = same GFP as DMSO wells
# [2] = yeast TOR pathway reporter LAP4-GFP change – cell-based, cherry picks, flow cytometry, mother/daughter gates, confirmation (AID 2271;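 active = GFP response above 150% of the DMSO control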;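 also: ratio of sample to DMSO plate mean so 100% equals DMSO level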); settings: S. cerevisiae LAP4-GFP strain, 3 h, at 10 µM, stronger effect = higher value, 100 means same as DMSO control
# Method in brief: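 Material: Alexa 633-stained baker's yeast GFP-fusion strain; Compound dosing: single test-compound dose, 10 µM final; Incubation: 30 °C, 3 h compound incubation, rotating; Detection: HT flow cytometry, GFP fluorescence channel; Control set: positive rapamycin (400 ng/mL), negative DMSO.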
# [3] = TOR pathway reporter MEP2-GFP, retest of hits – S. cerevisiae, flow cytometry GFP, cherry picks, confirmation (AID 2272;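 active = GFP response above 150% of the DMSO control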;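 also: ratio of well signal to plate DMSO mean so 100% equals DMSO level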); settings: S. cerevisiae MEP2-GFP strain, 3 h, at 10 µM, stronger effect = higher value
# [4] = yeast AGP1-GFP fluorescence change, single-dose – cell-based, flow cytometry, S. cerevisiae, cherry picks, confirmation (AID 2273);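 also: median GFP channel fluorescence over the whole cell population gate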; settings: S. cerevisiae AGP1-GFP strain, 3 h, at 10 µM
# [5] = TOR pathway CIT2 reporter hit retest – S. cerevisiae, GFP fusion, cherry picks, mother/daughter gates, confirmation (AID 2274); settings: S. cerevisiae CIT2-GFP strain, flow cytometry, 3 h, at 10 µM, stronger effect = higher value
# [6] = measured here: daughter cell gate
# [7] = measured here: mother cell gate
# [8] = measured here: daughter cell gate response
# [9] = measured here: mother cell gate response
SMILES,GFP response vs DMSO [1],"GFP response vs DMSO [1, 6] [%]","GFP response vs DMSO [1, 7] [%]",GFP response relative to DMSO [2],"GFP response relative to DMSO [2, 8] [%]","GFP response relative to DMSO [2, 9] [%]",GFP response vs DMSO [3],"GFP response, % of DMSO [4]","GFP response, % of DMSO [5]","GFP response, % of DMSO [5, 6] [%]","GFP response, % of DMSO [5, 7] [%]"
O=C1C=CC(=O)N1c1ccc(Sc2ccc([N+](=O)[O-])cc2)cc1,74% (inactive),96.8,61.1,143% (inactive),142,124,125% (inactive),106% (inactive),79.7% (inactive),90.5,63.8
O=C(NCc1ccc2c(c1)OCO2)c1nc(S(=O)(=O)Cc2ccccc2F)ncc1Cl,99.1% (inactive),99.3,97.8,101% (inactive),104,102,103% (inactive),100% (inactive),94.4% (inactive),94,96
Cc1ccc(/C=C2\SC(=S)N(CC3CCCO3)C2=O)o1 (stereo not drawn),93.8% (inactive),94.2,93.5,189% (active),167,194,143% (inactive),100% (inactive),98.6% (inactive),97.6,98.2
O=C1C(CSCc2ccccc2)NC(=S)N1c1ccccc1 (stereo not drawn),102% (inactive),102,101,122% (inactive),120,128,98.8% (inactive),98.1% (inactive),99.7% (inactive),102,94.7
COc1ccc(-c2[nH]ncc2N=Nc2ccccc2)cc1,96.2% (inactive),94.3,96.6,107% (inactive),104,108,94.4% (inactive),92.2% (inactive),97.2% (inactive),98.4,93.7
Cn1ncc(N2CCN(S(=O)(=O)c3ccc(Br)cc3)CC2)c(Cl)c1=O,98.2% (inactive),97.9,98.7,96.7% (inactive),96,95.1,107% (inactive),99.3% (inactive),98.3% (inactive),101,97.3
COC(=O)c1cc(N2C(=O)C3C(C2=O)C2(C)C=CC3(C)O2)ccc1Cl (stereo not drawn),101% (inactive),101,92.5,193% (active),173,177,110% (inactive),106% (inactive),101% (inactive),109,88.6
O=C(O)c1ccc(N/N=C/C(Br)=C/c2ccccc2)cc1,98.4% (inactive),97,96.7,131% (inactive),130,130,97.5% (inactive),94.7% (inactive),90.7% (inactive),92.7,85.1
O=C1c2ccsc2SCCN1Cc1c(F)cccc1Cl,92.8% (inactive),90.7,93.9,112% (inactive),110,113,96.8% (inactive),99% (inactive),98.8% (inactive),99.2,98.1
COc1ccc(N2C(=O)CC(Sc3nccc(C)n3)C2=O)cc1 (stereo not drawn),97.2% (inactive),98,96.5,98.8% (inactive),101,98.5,104% (inactive),107% (inactive),99.3% (inactive),96.4,100
NC(=O)c1ccccc1OCC(=O)c1ccc(Cl)cc1,100% (inactive),101,99,96.5% (inactive),96,97.4,99.3% (inactive),102% (inactive),100% (inactive),97.6,100
Cc1cc(C(=O)Nc2nc(-c3ccccn3)cs2)ccc1[N+](=O)[O-],104% (inactive),107,97.2,158% (active),149,155,107% (inactive),84.3% (inactive),105% (inactive),110,99.3
COCc1nnc(NC(=O)c2ccc(S(=O)(=O)N(C)c3ccccc3)cc2)o1,96.8% (inactive),96.6,97.1,101% (inactive),99.2,98.3,100% (inactive),92.5% (inactive),96.9% (inactive),97.2,97.3
COc1ccc(N2CCN(C(=O)c3ccccc3)CC2)c([N+](=O)[O-])c1,101% (inactive),98.8,103,106% (inactive),104,108,107% (inactive),102% (inactive),91.5% (inactive),93.8,96.8
CCOC(=O)c1ccccc1NC(=O)c1c(O)c2ccccc2n(CC)c1=O,95.6% (inactive),96.9,96.2,101% (inactive),102,98.3,102% (inactive),93.7% (inactive),98.3% (inactive),99.1,97.3
Cc1noc(/C=C/c2cccnc2)c1[N+](=O)[O-],105% (inactive),104,103,120% (inactive),117,124,104% (inactive),92.4% (inactive),92.6% (inactive),94.8,89.1
Cc1ccc(S(=O)(=O)/N=C(\Sc2ccccc2)c2ccccc2)cc1,99.5% (inactive),98.3,98.6,151% (active),134,148,106% (inactive),97.3% (inactive),92.1% (inactive),92.7,87.5

SMILES,GFP response vs DMSO [1],"GFP response vs DMSO [1, 6] [%]","GFP response vs DMSO [1, 7] [%]",GFP response relative to DMSO [2],"GFP response relative to DMSO [2, 8] [%]","GFP response relative to DMSO [2, 9] [%]",GFP response vs DMSO [3],"GFP response, % of DMSO [4]","GFP response, % of DMSO [5]","GFP response, % of DMSO [5, 6] [%]","GFP response, % of DMSO [5, 7] [%]"
Cc1ccc(/C=C/C(=O)c2ccc(C)cc2)cc1,97.2% (inactive),96.2,99.3,98.8% (inactive),99.3,96.5,99.5% (inactive),98.2% (inactive),102% (inactive),102,103
Cc1cc(N2CCC(C)CC2)n2nc(C)c(-c3ccccc3)c2n1,101% (inactive),101,101,97.7% (inactive),93.6,97.5,104% (inactive),98.4% (inactive),101% (inactive),102,99.1
O=C(/C=C/c1ccnc2ccccc12)c1cccs1,101% (inactive),98.8,99.5,172% (active),156,171,126% (inactive),112% (inactive),90.7% (inactive),94.6,84
O=C(/C=C/c1ccccc1)C1=C(O)C(=O)N(CCO)C1c1cccc([N+](=O)[O-])c1 (stereo not drawn),99.8% (inactive),99.3,100,97.7% (inactive),101,97.4,101% (inactive),103% (inactive),100% (inactive),101,99.3
Cc1ccc2c(nc3s/c(=C\c4ccc(-c5ccccc5C(=O)O)o4)c(=O)n32)c1C,119% (inactive),117,117,243% (active),218,259,346% (active),119% (inactive),157% (active),158,154
Cn1c(=O)c(C(=O)NC2CCCCCCC2)c(O)c2ccccc21,101% (inactive),102,103,93.8% (inactive),94.1,96.2,95.7% (inactive),98.9% (inactive),107% (inactive),105,111
COC(=O)C1=C(C)NC(C)=C(C(=O)OC)C1c1ccc(OC(=O)c2oc3ccccc3c2C)c(OC)c1,98.8% (inactive),98.1,98.8,90% (inactive),90.4,89.9,98.8% (inactive),103% (inactive),103% (inactive),102,104
CCN(C(=O)c1ccccc1Cl)c1ccccc1,98.5% (inactive),99,98,107% (inactive),104,110,99.3% (inactive),98.8% (inactive),100% (inactive),101,100
O=C1c2cccc3cccc(c23)C(=O)N1c1ccncc1,96.4% (inactive),97,98.8,84.9% (inactive),85,84.7,97.5% (inactive),103% (inactive),105% (inactive),106,106
CCCS(=O)(=O)N1CCC(C(=O)c2cccc(C(F)(F)F)c2)CC1,98.8% (inactive),97,98.2,101% (inactive),98.7,102,100% (inactive),97.8% (inactive),91.3% (inactive),93.2,89.1
Cc1ccc(S(=O)(=O)Nc2cc(Cl)c(O)c3ncccc23)cc1,95.2% (inactive),94.2,97.1,122% (inactive),120,126,110% (inactive),91.2% (inactive),97.8% (inactive),100,96.8
CCOc1cc(C)c(S(=O)(=O)N2CCCC2)cc1C,90% (inactive),83.8,91.1,137% (inactive),128,145,92.6% (inactive),94.5% (inactive),78.5% (inactive),72.1,80.9
Oc1c(Br)cc(Br)cc1C=NCc1ccccc1,101% (inactive),91.3,101,135% (inactive),105,137,112% (inactive),99.7% (inactive),104% (inactive),108,92.1
Cc1ccc(NC(=O)CC2SC(=O)N(c3ccccc3)C2=O)cc1 (stereo not drawn),97.8% (inactive),101,94.5,142% (inactive),140,143,112% (inactive),98.9% (inactive),102% (inactive),104,94.5
O=C1Nc2ccccc2C(=O)C1(Cl)Cc1ccccc1 (stereo not drawn),89.6% (inactive),91.9,88.3,132% (inactive),124,134,101% (inactive),102% (inactive),94.4% (inactive),95.8,90.4
COCCCN1C(=O)C2C(C(=O)Nc3cc(C)cc(C)c3)C3C=CC2(O3)C1C(=O)NC1CCCCC1 (stereo not drawn),100% (inactive),101,101,95% (inactive),100,98.3,102% (inactive),96.7% (inactive),112% (inactive),105,114
